The values that follow come from ChEMBL document CHEMBL4049414, “Can We Make Small Molecules Lean? Optimization of a Highly Lipophilic TarO Inhibitor” (J Med Chem, 2017).

Values after ≈ are worked out from the molar mass of the structure shown. Active and inactive are the calls of the source. No cut-off for these calls is given here.

Series [1] in a line: Inhibition of TarO in methicillin-resistant Staphylococcus aureus membranes assessed as reduction in C55-P-P-GlcNAc production using C55-P as substrate in presence of UDP-GlcNAc by LC-MS analysis.
In series [2] the test system is Staphylococcus aureus. Put plainly: Growth inhibition of methicillin-resistant Staphylococcus aureus COL after 20 hrs. The essentials: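 MRSA COL grown with compound alone, with no antibiotic added. Growth read by OD600. The value is the minimum concentration that inhibits 95% of growth (iMITC95).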
For series [3], the system named is Staphylococcus aureus subsp. aureus COL. Put plainly: Inhibition of methicillin-resistant Staphylococcus aureus COL TarO assessed as compound concentration required for potentiation of imipenem-mediated bacterial growth inhibition by 95% after 20 hrs. An outline of the steps:
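MRSA COL grown with compound in the presence of imipenem at 4 μg/mL. Growth read by OD600. The value is the minimum concentration that inhibits 95% of growth (sMITC95).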

Series [4] in a line: Solubility of the compound in PBS buffer. In kind it is physicochemical.
Series [5] deals with Staphylococcus aureus. Put plainly: Potentiation of imipenem-induced antibacterial activity against methicillin-resistant Staphylococcus aureus COL MB 5393 infected in neutropenic balb/c mouse assessed as reduction in bacterial burden in kidney at 10 mg/kg, sc administered three times per day at 2, 5 and 8 hrs post challenge cotreated with imipenem measured 24 hrs post challenge. In kind it is functional, organism-based.

The species entered for series [6] is Homo sapiens. In words: Inhibition of adenosine transporter (unknown origin) at 10 uM relative to control.
Series [7] in a line: Volume of distribution at steady state in rat at 1 mg/kg, iv. In kind it is ADME, organism-based. To be noted: in vivo, read-out: Vdss.
In series [8] the target is Cannabinoid receptor 1 (Homo sapiens) (UniProt P21554). In words: Inhibition of CB1 receptor (unknown origin) at 10 uM relative to control.
Series [9] can be described thus: AUC (0 to infinity) in rat at 1 mg/kg, iv. In kind it is ADME, organism-based. On the set-up: dose 1 mg/kg, time infinity, route intravenous. To be noted: in vivo.
In series [10] the target is Histamine H2 receptor (Homo sapiens) (UniProt P25021). In words: Inhibition of H2 receptor (unknown origin) at 10 uM relative to control.
Series [11] has as its target Mitogen-activated protein kinase 3 (Homo sapiens) (UniProt P27361). Put plainly: Inhibition of ERK1 (unknown origin) at 10 uM relative to control.
Series [12] in a line: Clearance in rat at 1 mg/kg, iv. The note with it: in vivo. In kind it is ADME, organism-based.
Series [13] is filed under the species Homo sapiens. Put plainly: Inhibition of PAF (unknown origin) at 10 uM relative to control.
For series [14], the species on record is Homo sapiens. Put plainly: Inhibition of TBOB binding to GABA-A receptor (unknown origin) at 10 uM relative to control.
A short description of series [15]: Terminal half life in rat at 1 mg/kg, iv. In kind it is ADME, organism-based. To be noted: in vivo, read-out: beta t1/2 (converted).
Series [16] can be described thus: Inhibition of methicillin-resistant Staphylococcus aureus COL TarO assessed as late stage targocil suppression after 20 hrs. On the set-up: species or system Staphylococcus aureus subsp. aureus COL.
The nature of series [17]: Inhibition of methicillin-resistant Staphylococcus aureus COL TarO assessed as suppression of bacteriophage K-mediated cell lysis. Further details: species or system Staphylococcus aureus subsp. aureus COL.
The nature of series [18]: AUC (0 to 24 hrs) in mouse at 100 mg/kg, po. In kind it is ADME, organism-based. Further details: time < 24 hr, dose 100 mg/kg, route oral. The note with it: in vivo.
Series [19] relates to Staphylococcus aureus. Put plainly: Antibacterial activity against methicillin-resistant Staphylococcus aureus COL MB 5393 infected in balb/c mouse assessed as reduction in bacterial burden in kidney at 5 mg/kg, sc administered 2 to 8 hrs post challenge measured 24 hrs post challenge. In kind it is functional, organism-based.

Cannabinoid receptor 1 (Homo sapiens), sequence (P21554 whole entry): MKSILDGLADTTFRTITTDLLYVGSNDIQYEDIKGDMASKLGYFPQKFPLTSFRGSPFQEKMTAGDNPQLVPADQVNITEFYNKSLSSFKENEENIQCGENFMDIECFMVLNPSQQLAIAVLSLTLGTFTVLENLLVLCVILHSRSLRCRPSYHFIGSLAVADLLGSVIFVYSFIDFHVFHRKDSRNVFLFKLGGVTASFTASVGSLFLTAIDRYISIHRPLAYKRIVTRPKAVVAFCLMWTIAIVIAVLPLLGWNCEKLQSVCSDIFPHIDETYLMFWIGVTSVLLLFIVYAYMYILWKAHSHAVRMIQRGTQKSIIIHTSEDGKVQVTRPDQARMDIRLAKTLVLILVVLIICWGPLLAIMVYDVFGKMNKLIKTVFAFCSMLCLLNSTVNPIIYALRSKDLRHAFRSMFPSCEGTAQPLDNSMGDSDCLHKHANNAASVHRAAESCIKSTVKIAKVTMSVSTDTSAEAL
Mitogen-activated protein kinase 3 (Homo sapiens), sequence (P27361 whole entry): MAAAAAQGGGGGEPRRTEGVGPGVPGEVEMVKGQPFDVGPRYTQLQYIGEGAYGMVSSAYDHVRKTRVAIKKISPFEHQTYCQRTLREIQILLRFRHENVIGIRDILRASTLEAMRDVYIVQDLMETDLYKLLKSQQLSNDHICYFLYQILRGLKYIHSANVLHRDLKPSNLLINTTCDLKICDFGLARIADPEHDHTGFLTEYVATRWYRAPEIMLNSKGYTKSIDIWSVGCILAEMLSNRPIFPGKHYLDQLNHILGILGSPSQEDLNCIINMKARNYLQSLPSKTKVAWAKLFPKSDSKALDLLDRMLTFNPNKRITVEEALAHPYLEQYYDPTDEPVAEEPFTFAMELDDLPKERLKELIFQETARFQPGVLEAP
Histamine H2 receptor (Homo sapiens), sequence (P25021 whole entry): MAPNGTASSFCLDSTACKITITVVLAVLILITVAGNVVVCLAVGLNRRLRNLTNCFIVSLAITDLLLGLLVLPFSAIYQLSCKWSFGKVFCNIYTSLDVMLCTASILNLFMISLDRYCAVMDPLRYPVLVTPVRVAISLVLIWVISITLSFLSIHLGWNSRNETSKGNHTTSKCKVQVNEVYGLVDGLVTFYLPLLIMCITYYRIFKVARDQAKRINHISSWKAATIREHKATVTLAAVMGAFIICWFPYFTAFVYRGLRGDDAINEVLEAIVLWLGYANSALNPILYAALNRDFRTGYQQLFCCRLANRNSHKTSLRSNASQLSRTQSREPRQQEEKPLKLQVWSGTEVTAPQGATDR

What is called IC50 is the concentration that gives 50% inhibition. Take `O=C(NCc1cncc2ccccc12)N1C(=O)O[C@H](c2cc(F)cc(C(F)(F)F)c2)[C@@H]1CO`: in series [1], the IC50 came out at 210 nM. The MITC95 in the series on Staphylococcus aureus [2] is greater than 200 µM; in [3], 320 nM.

Usually solubility stands for the dissolved amount per volume that the medium holds. A low value points to little dissolved substance. Regarding `C[C@H]1[C@@H](c2cc(C(F)(F)F)cc(C(F)(F)F)c2)OC(=O)N1C(=O)Cc1cccc2ccccc12`, the IC50 in series [1] was 125 to 171 nM. Also, the MITC95 with Staphylococcus aureus [2] is greater than 200 µM; in series [3], 900 nM. In [4], this compound had a solubility of less than 1 µM.

With `COc1cc(C(F)(F)F)cc([C@H]2OC(=O)N(C(=O)NCc3cncc4ccccc34)[C@H]2CO)n1`, the IC50 in [1] amounted to 80 nM. In addition, the results for the MITC95 (with Staphylococcus aureus [2]; in series [3]) were greater than 200 µM and 360 nM, respectively.

Consider `CC(=O)NC[C@H]1CN(c2ccc(N3CCOCC3)c(F)c2)C(=O)O1`, for which the outcome with Staphylococcus aureus [5] was Active.

`O=C(NCc1cncc2ccccc12)N1C(=O)O[C@H](c2cccc(C(F)(F)F)c2)[C@@H]1CO`: in series [1], the 50% inhibitory concentration (IC50) is 300 nM. Also, the results for the MITC95 (in the series with Staphylococcus aureus [2]; in [3]) were greater than 200 µM and 650 nM, respectively.

The inhibition is the percentage by which the read-out fell short of the control. In general, AUC(0-inf) refers to the area under the concentration-time curve extrapolated to infinity. A lower AUC(0-inf) goes with low exposure. Usually clearance stands for the volume of plasma or blood freed of the substance per unit of time. A higher clearance goes with a high capacity for elimination. As to `COc1cc(C(F)(F)F)cc([C@H]2OC(=O)N(C(=O)NCc3cncc4cccnc34)[C@H]2CO)n1`, the inhibition entry (in the series filed under Homo sapiens [6]; in series [8]; in series [10]; in series [11]; in the series filed under Homo sapiens [13]; in the series filed under Homo sapiens [14]) was “inactive” each time. Besides, the Vd in series [7] was determined as 1.2 L/kg. Moreover, the IC50 in series [1] is 880 nM. The AUC(0-inf) in [9] was 0.95 µM·h. For the same compound, the MITC95 in the series with Staphylococcus aureus [2] is greater than 200 µM; in [3] it was 900 nM. For the same compound, the clearance in series [12] was 36.8 mL/min/kg. Further, in series [15], the half-life is 28.8 min. Moreover, in [4], the concentration in solution (solubility) was 94 µM (≈ 44.9 µg/mL).

In the case of `O=C(O)[C@H]1[C@@H](c2cccc(C(F)(F)F)c2)OC(=O)N1C(=O)NCc1cncc2ccccc12`, in series [1], the IC50 was greater than 200000 nM. Further, the MITC95 with Staphylococcus aureus [2] is greater than 200 µM; in series [3] it was greater than 200000 nM.

Regarding `COc1cc(C(F)(F)F)cc([C@H]2OC(=O)N(C(=O)NCc3cncc4cccnc34)[C@H]2C)n1`, the IC50 in series [16] amounted to 200 nM; in series [1], 260 nM; in series [17] it was 600 nM. Moreover, the MITC95 was greater than 200 µM with Staphylococcus aureus [2] and 375 nM in series [3]. For the same compound, the solubility in series [4] amounted to 32 µM (≈ 14.8 µg/mL).

For `C[C@H]1[C@@H](c2cc(C(F)(F)F)cc(C(F)(F)F)c2)OC(=O)N1CC(=O)Nc1cncc2ccccc12`, in series [1], the IC50 is greater than 200000 nM. In [3], the MITC95 is greater than 200000 nM.

What is called AUC(0-t) is exposure summed from dosing to a finite time, without extrapolation to infinity. Read a low AUC(0-t) as less exposure. For the compound `C[C@H]1[C@@H](c2cc(C(F)(F)F)cc(C(F)(F)F)c2)OC(=O)N1C(=O)CCc1cncc2ccccc12`, the inhibition (in the series listed under Homo sapiens [6]; in series [8]; in series [10]; in series [11]; in the series filed under Homo sapiens [13]; in the series filed under Homo sapiens [14]) was greater than 50% each time. Further, the IC50 in series [1] was found to be 24 nM. Besides, the MITC95 was greater than 200 µM in the series with Staphylococcus aureus [2] and 23 nM in [3]. This compound also yielded an AUC(0-t) at 24 h in series [18] of 1.7 µM·h.

As for `C[C@@H](O)[C@H]1C(=O)N2C(C(=O)O)=C(SCCNC=N)C[C@H]12`, the result in the series with Staphylococcus aureus [19] was inactive.

As to `O=C(NCc1cncc2ccccc12)N1C(=O)O[C@H](c2cc(C(F)(F)F)cc(C(F)(F)F)c2)[C@@H]1CO`, the values for the IC50 in [16], in series [1] and in series [17] were 496 nM, 170 to 174 nM and 1260 nM, respectively. Also, the MITC95 in the series with Staphylococcus aureus [2] was greater than 200 µM; in series [3] it was 220 nM.

For `O=C(NCc1cncc2cccnc12)N1C(=O)O[C@H](c2cc(C(F)(F)F)cc(C(F)(F)F)c2)[C@@H]1CO`, the IC50 in [1] was found to be 142 nM. In addition, the MITC95 with Staphylococcus aureus [2] is greater than 200 µM; in series [3], 390 nM.

Take `C[C@H]1[C@@H](c2cc(C(F)(F)F)cc(C(F)(F)F)c2)OC(=O)N1C(=O)NCc1cncc2ccccc12`: the figures for the IC50 in [16], in series [1] and in series [17] were 191 nM, 29 nM and 94 nM, respectively. The MITC95 in the series on Staphylococcus aureus [2] is greater than 200 µM; in series [3], 31 nM.

Regarding `C[C@H]1[C@@H](c2cc(C(F)(F)F)cc(C(F)(F)F)c2)OC(=O)N1C(=O)CCc1cccc2ccccc12`, in series [1], the IC50 was found to be 9 nM. In addition, the values for the MITC95 (in the series on Staphylococcus aureus [2]; in series [3]) were greater than 200 µM and 15 nM, respectively.

Take `C[C@H]1[C@@H](c2cc(C(F)(F)F)cc(C(F)(F)F)c2)OC(=O)N1C(=O)CCCc1cccc2ccccc12`: in series [1], the IC50 is 28 nM. For the same compound, the MITC95 in the series with Staphylococcus aureus [2] is greater than 200 µM; in series [3], 125 nM.

As for `C[C@H]1[C@@H](c2cc(C(F)(F)F)cc(C(F)(F)F)c2)OC(=O)N1CCC(=O)N1CCOc2ccccc21`, in [1], the IC50 was greater than 200000 nM. The MITC95 in [3] is greater than 200000 nM.

On to `C[C@H]1[C@@H](c2cc(C(F)(F)F)cc(C(F)(F)F)c2)OC(=O)N1C(=O)Cc1cncc2ccccc12`, for which the IC50 in [1] was 2500 nM. Moreover, the MITC95 in the series on Staphylococcus aureus [2] is greater than 200 µM.

Take `C[C@H]1[C@@H](c2ccccn2)OC(=O)N1C(=O)NCCc1cccc2ccccc12`: the IC50 in [1] was 16000 nM. For the same compound, the MITC95 in series [3] is greater than 200000 nM.

`C[C@H]1[C@@H](c2cc(C(F)(F)F)cc(C(F)(F)F)c2)OC(=O)N1C(=O)NCc1cncc2cccnc12`: in [1], the IC50 came out at 12 nM. For the same compound, the MITC95 with Staphylococcus aureus [2] was greater than 200 µM; in series [3], 125 nM.

`C[C@H]1[C@@H](c2cc(F)cc(C(F)(F)F)c2)OC(=O)N1C(=O)NCc1cncc2ccccc12`: the IC50 in series [1] came to 25 nM. For the same compound, the MITC95 in the series with Staphylococcus aureus [2] was greater than 200 µM; in series [3] it was 125 nM.

As for `C[C@H]1[C@@H](c2cc(C(F)(F)F)cc(C(F)(F)F)c2)OC(=O)N1CCCc1cccc2ccccc12`, in series [1], the IC50 stood at 38 nM.

For `O=C(O)C[C@H]1[C@@H](c2cc(F)cc(C(F)(F)F)c2)OC(=O)N1C(=O)NCc1cncc2ccccc12`, the IC50 in series [1] was greater than 200000 nM. Moreover, the MITC95 was greater than 200 µM in the series on Staphylococcus aureus [2] and greater than 200000 nM in series [3].

With `C[C@H]1[C@@H](c2cc(C(F)(F)F)ccn2)OC(=O)N1C(=O)NCc1cncc2ccccc12`, the 50% inhibitory concentration (IC50) in series [1] was 5300 nM. The MITC95 in the series on Staphylococcus aureus [2] is greater than 200 µM; in [3] it was 6250 nM.

Turning to `O=C(NCc1cncc2ccccc12)N1C(=O)O[C@H](c2cc(F)cc(C(F)(F)F)c2)[C@@H]1CCO`, in series [1], the IC50 worked out at 4700 nM. Further, the values for the MITC95 (in the series on Staphylococcus aureus [2]; in series [3]) were greater than 200 µM and 18000 nM, respectively.

As to `C[C@H]1[C@@H](c2cccc(C(F)(F)F)c2)OC(=O)N1C(=O)NCc1cncc2cccnc12`, in [1], the IC50 stood at 402 nM. Further, the values for the MITC95 (in the series with Staphylococcus aureus [2]; in series [3]) were greater than 200 µM and 970 nM, respectively.
